In ChEMBL document CHEMBL2040744, “Phenanthrene derivatives from Cymbidium Great Flower Marie Laurencin and their biological activities” (J Nat Prod, 2012) one finds MIC and IC50 data, which are given here for twelve compounds.

Structures are written as SMILES. Converted amounts (≈) assume the structure as drawn.

What is called MIC is the smallest concentration in the dilution series that meets the test's criterion for growth inhibition. What is called IC50 is the midpoint of a concentration-inhibition curve. High values mean weaker potency in that assay, low ones greater potency in that assay.

The subject of one assay is Bacillus subtilis. Briefly: Antibacterial activity against Bacillus subtilis NBRC 3134 after overnight incubation by microdilution method. It counts as functional. Summed up:
(§1)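 Broth microdilution MIC. Strains were first grown on YP agar (1% polypeptone, 0.2% yeast extract, 0.1% MgSO4·7H2O, 6% agar) for 12 h, B. subtilis at 37 °C and K. pneumoniae at 27 °C. Samples came from a 10 mg/mL DMSO stock, serially diluted in 96-well plates of strain in YP medium, then incubated overnight at 37 °C. Ampicillin served as reference.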
(Dilution methods test growth across graded concentrations, often in twofold steps.)

For another assay, the system named is Klebsiella pneumoniae. Briefly: Antibacterial activity against Klebsiella pneumoniae NBRC 3512 after overnight incubation by microdilution method. Type of assay: functional. Summed up:
as §1

The test system of the next assay is HL-60. Nature of the assay: Cytotoxicity against human HL60 cells after 72 hrs by WST8 assay. Type of assay: functional, cell-based. Conditions: HL-60, 72 h. Summed up:
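HL-60 cells were kept in RPMI-1640 with 10% FBS at 37 °C under 5% CO2. Cells were seeded at 5 × 10^3 per well and preincubated 2 h, then exposed to compound in medium for 72 h. WST-8 was added for a further 3 h, and formazan absorbance was read at 450 nm to give IC50.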
In general terms: Formazan colour is commonly taken as a measure of viable cells.

Regarding `CC1(C)S[C@@H]2[C@H](NC(=O)[C@H](N)c3ccccc3)C(=O)N2[C@H]1C(=O)O` [AMPICILLIN], the MIC came to 0.36 µM (≈ 0.126 µg/mL) with Bacillus subtilis and 107 µM (≈ 37.5 µg/mL) in the assay on Klebsiella pneumoniae.

`COc1c(O)c2c(c(OC)c1O)-c1c(O)cccc1CC2` [MARYLAURENCINOLS B] had an MIC in the assay on Bacillus subtilis of 65.1 µM (≈ 18.8 µg/mL). The compound further registered an IC50 in the assay with HL-60 of 174 µM.

Compound `COC1=CC(=O)C2=C(CCc3cccc(O)c32)C1=O` [EPHEMERANTHOQUINONE B] gave a minimal inhibitory concentration (MIC) in the assay with Bacillus subtilis of 4.88 µM (≈ 1.25 µg/mL). Besides, in the assay on HL-60, inhibition was half-maximal at 2.8 µM (IC50).

In turn, `COc1cc2ccc3c(OC)c(O)ccc3c2c(OC)c1O` showed an MIC in the assay with Bacillus subtilis of 250 µM (≈ 75.1 µg/mL). The compound further came in with a concentration for half-maximal inhibition (IC50) with HL-60 of 103 µM.

On to `COc1cc2c(c(OC)c1O)-c1c(O)cccc1CC2` [MARYLAURENCINOLS A], for which half-maximal inhibition in the assay on HL-60 (IC50) required 96.8 µM.

As to `CO[C@@]12[C@H](COC(N)=O)C3=C(C(=O)C(C)=C(N)C3=O)N1C[C@@H]1N[C@@H]12` [MITOMYCIN], the IC50 in the assay with HL-60 amounted to 0.1 µM.

Take `COc1cc2ccc3cccc(O)c3c2c(OC)c1O` [BULBOPHYLLANTHRIN]: the MIC with Bacillus subtilis and against Klebsiella pneumoniae was 185 µM (≈ 50.1 µg/mL) throughout. In addition, the IC50 with HL-60 was found to be 52.4 µM.

Compound `COc1cc2c(c(O[C@@H]3O[C@H](CO)[C@@H](O)[C@H](O)[C@H]3O)c1O)-c1c(O)cccc1CC2` [MARYLAURENCINOSIDE A] came in with a 50% inhibitory concentration (IC50) in the assay on HL-60 of 52.4 µM.

In turn, `COc1cc2ccc3cc(O)ccc3c2c(OC)c1O` returned an MIC against Bacillus subtilis of 185 µM (≈ 50.1 µg/mL). The IC50 in the assay on HL-60 was 34.2 µM.

Turning to `COc1c(O)cc2c(c1OC)-c1ccc(O)cc1CC2` [ERIANTHRIDIN], in the assay on HL-60, the IC50 was 44.6 µM.

On to `COc1ccc2c(ccc3cc(OC)c(O)c(OC)c32)c1`, for which, in the assay on Bacillus subtilis, the lowest concentration to inhibit growth (MIC) was 52.8 µM (≈ 15 µg/mL). For the same compound, half-maximal inhibition in the assay on HL-60 (IC50) was put at 19.3 µM.

For the compound `COc1ccc2c(c1)CCc1cc(OC)c(O)c(OC)c1-2`, the IC50 in the assay on HL-60 turned out to be 31.8 µM.
